Legend:
Left cardiac atrium [1] = test: Negative inotropic activity in potassium depolarized guinea pig left atrium assessed as reduction in developed tension after 30 mins; format: functional; conditions: Cavia porcellus, 0.5 h
Summary of the method: (§1)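 Guinea pig left atria electrically driven at 1 Hz. EC50 taken from log concentration−response curves by Litchfield and Wilcoxon probit analysis, n = 6−7. Not calculated when the maximum effect was below 50%.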

Aorta [2] = test: Vasorelaxant activity in potassium depolarized guinea pig aorta assessed as inhibition of calcium-induced contraction at 10^-4 M after 30 mins; format: functional, Cavia porcellus; parameters: scale not given: the % may be the effect or the level left
Summary of the method: (§2)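 Guinea pig aortic strips depolarized with K+ (80 mM). Calcium-induced contraction measured; inhibition expressed as percent change from control, n = 3−5.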

Left cardiac atrium [3] = test: Negative inotropic activity in potassium depolarized guinea pig left atrium assessed as reduction in developed tension at 50 uM after 30 mins; format: functional, Cavia porcellus; parameters: scale not given: the % may be the effect or the level left
Right cardiac atrium [4] = test: Negative chronotropic activity in potassium depolarized guinea pig right atrium assessed as reduction in atrial rate at 10^-4 M after 30 mins; format: functional, Cavia porcellus; parameters: scale not given: the % may be the effect or the level left
Cytochrome P450 1A2 = molecular target: T1, Cytochrome P450 1A2 (Homo sapiens, UniProt P05177); test: Inhibition of CYP1A2 in human liver microsomes using phenacetin as substrate after 30 mins by LC-MS analysis
T1 sequence (P05177 whole entry): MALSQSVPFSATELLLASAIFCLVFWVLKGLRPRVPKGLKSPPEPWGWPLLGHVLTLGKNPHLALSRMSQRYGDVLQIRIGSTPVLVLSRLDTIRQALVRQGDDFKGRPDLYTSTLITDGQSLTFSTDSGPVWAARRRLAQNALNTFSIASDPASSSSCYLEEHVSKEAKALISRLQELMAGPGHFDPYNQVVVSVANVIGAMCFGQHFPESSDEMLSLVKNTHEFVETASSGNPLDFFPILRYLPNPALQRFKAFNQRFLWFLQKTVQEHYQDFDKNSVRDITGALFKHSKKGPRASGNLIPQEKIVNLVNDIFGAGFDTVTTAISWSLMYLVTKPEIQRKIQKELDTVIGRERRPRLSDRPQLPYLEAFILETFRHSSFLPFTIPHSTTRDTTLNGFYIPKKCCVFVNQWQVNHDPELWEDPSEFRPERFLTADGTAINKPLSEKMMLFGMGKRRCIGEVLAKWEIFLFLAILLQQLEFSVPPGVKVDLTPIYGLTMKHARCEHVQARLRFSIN

in vitro = conditions: human, liver microsomes
Cytochrome P450 2C9 = Cytochrome P450 2C9 (Homo sapiens, UniProt P11712); test: Inhibition of CYP2C9 in human liver microsomes using tolbutamide as substrate after 20 mins by LC-MS analysis
Sequence of Cytochrome P450 2C9 (P11712 whole entry): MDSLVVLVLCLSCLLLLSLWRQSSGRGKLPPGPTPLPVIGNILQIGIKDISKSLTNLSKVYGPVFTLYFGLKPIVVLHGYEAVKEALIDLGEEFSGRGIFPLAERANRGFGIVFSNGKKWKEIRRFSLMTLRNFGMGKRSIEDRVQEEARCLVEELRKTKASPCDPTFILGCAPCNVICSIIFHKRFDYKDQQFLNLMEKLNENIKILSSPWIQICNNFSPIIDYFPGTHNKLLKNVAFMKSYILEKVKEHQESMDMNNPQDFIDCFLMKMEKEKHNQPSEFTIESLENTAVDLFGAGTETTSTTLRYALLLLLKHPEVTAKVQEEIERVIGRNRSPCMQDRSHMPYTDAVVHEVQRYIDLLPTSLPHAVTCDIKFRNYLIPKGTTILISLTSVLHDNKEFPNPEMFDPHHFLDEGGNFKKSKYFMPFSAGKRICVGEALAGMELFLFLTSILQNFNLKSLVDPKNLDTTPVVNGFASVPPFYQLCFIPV

Cytochrome P450 2D6 = Cytochrome P450 2D6 (Homo sapiens, UniProt P10635); test: Inhibition of CYP2D6 in human liver microsomes using dextromethorphan as substrate after 10 mins by LC-MS analysis
Sequence of Cytochrome P450 2D6 (P10635 whole entry): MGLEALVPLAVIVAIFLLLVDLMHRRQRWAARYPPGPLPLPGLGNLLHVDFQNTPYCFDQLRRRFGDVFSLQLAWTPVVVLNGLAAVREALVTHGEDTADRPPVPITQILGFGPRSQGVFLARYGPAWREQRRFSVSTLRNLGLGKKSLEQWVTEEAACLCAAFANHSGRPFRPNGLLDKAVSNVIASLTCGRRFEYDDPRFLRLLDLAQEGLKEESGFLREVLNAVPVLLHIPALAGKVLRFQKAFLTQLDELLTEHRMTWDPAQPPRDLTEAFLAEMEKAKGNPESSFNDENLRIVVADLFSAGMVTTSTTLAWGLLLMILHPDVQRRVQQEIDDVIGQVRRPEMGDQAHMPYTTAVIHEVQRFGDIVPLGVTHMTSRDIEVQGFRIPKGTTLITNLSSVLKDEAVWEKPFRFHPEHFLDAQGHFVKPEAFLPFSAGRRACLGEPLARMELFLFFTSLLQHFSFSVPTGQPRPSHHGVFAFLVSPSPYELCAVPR

Left cardiac atrium [5] = test: Negative inotropic activity in potassium depolarized guinea pig left atrium assessed as reduction in developed tension at 10^-5 M after 30 mins; format: functional, Cavia porcellus; parameters: scale not given: the % may be the effect or the level left
Liver microsome = test: Stability in human liver microsomes at 1 uM after 2 to 60 mins by LC-MS analysis in absence of NADPH
Cytochrome P450 3A4 [6] = molecular target: T2, Cytochrome P450 3A4 (Homo sapiens, UniProt P08684); test: Inhibition of CYP3A4 in human liver microsomes using testosterone as substrate after 5 mins by LC-MS analysis
T2 sequence (P08684 whole entry): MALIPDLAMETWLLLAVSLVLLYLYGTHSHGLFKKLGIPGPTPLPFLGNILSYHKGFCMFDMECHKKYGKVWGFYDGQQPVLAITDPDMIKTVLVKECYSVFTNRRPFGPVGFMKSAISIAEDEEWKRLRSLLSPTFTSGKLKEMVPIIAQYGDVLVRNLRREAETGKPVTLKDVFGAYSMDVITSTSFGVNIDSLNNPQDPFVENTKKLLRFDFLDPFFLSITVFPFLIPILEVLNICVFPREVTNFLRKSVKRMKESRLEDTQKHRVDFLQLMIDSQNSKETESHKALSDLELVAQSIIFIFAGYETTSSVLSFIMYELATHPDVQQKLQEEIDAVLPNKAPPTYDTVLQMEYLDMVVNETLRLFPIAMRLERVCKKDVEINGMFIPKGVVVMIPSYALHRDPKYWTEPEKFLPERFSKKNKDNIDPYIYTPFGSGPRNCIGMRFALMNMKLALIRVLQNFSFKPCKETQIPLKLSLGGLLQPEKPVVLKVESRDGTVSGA

[7] = Relaxant activity in potassium depolarized guinea pig ileum longitudinal smooth muscle assessed as inhibition of calcium-induced contraction at 50 uM after 30 mins; format: functional, Cavia porcellus; parameters: scale not given: the % may be the effect or the level left
Cytochrome P450 3A4 [8] = molecular target: T2, Cytochrome P450 3A4; test: Inhibition of CYP3A4 in human liver microsomes using midazolam as substrate after 4 mins by LC-MS analysis
Cytochrome P450 2C19 = Cytochrome P450 2C19 (Homo sapiens, UniProt P33261); test: Inhibition of CYP2C19 in human liver microsomes using (S)-mephenytoin as substrate after 40 mins by LC-MS analysis
Sequence of Cytochrome P450 2C19 (P33261 whole entry): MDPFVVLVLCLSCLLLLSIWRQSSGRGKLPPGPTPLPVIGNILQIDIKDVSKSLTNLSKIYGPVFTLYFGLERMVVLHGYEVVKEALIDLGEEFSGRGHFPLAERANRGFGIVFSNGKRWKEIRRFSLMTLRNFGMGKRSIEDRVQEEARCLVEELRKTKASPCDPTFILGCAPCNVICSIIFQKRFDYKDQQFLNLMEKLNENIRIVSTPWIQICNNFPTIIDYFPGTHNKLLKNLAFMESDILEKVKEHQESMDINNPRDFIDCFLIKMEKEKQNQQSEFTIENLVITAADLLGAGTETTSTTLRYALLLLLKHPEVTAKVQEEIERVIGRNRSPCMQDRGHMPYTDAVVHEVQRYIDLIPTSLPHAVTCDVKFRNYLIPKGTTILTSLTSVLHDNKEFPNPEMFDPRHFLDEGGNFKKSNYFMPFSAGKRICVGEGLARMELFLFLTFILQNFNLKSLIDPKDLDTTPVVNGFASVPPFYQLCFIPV

[9] = Relaxant activity in potassium depolarized guinea pig ileum longitudinal smooth muscle assessed as inhibition of calcium-induced contraction after 30 mins; format: functional, tissue-based; conditions: Cavia porcellus, 0.5 h
Right cardiac atrium [10] = test: Negative chronotropic activity in potassium depolarized guinea pig right atrium assessed as reduction in atrial rate at 10^-6 M after 30 mins; format: functional, Cavia porcellus; parameters: scale not given: the % may be the effect or the level left
[11] = Half life in human liver microsomes assessed as CYP-mediated compound degradation at 1 uM by LC-MS analysis
Right cardiac atrium [12] = test: Negative chronotropic activity in potassium depolarized guinea pig right atrium assessed as reduction in atrial rate at 10^-5 M after 30 mins; format: functional, Cavia porcellus; parameters: scale not given: the % may be the effect or the level left
Left cardiac atrium [13] = test: Negative inotropic activity in potassium depolarized guinea pig left atrium assessed as reduction in developed tension at 10^-4 M after 30 mins; format: functional, Cavia porcellus; parameters: scale not given: the % may be the effect or the level left
[14] = Relaxant activity in potassium depolarized guinea pig ileum longitudinal smooth muscle assessed as inhibition of calcium-induced contraction at 10^-4 M after 30 mins; format: functional, Cavia porcellus; parameters: scale not given: the % may be the effect or the level left
Left cardiac atrium [15] = test: Negative inotropic activity in potassium depolarized guinea pig left atrium assessed as reduction in developed tension; format: functional; conditions: Cavia porcellus; summary of the method: as §1
Aorta [16] = test: Vasorelaxant activity in potassium depolarized guinea pig aorta assessed as relaxation of calcium-induced contraction; format: functional, tissue-based; conditions: Cavia porcellus; summary of the method: as §2
Left cardiac atrium [17] = test: Negative inotropic activity in potassium depolarized guinea pig left atrium assessed as reduction in developed tension at 10^-5 M; format: functional, Cavia porcellus; parameters: scale not given: the % may be the effect or the level left
Aorta [18] = test: Vasorelaxant activity in potassium depolarized guinea pig aorta assessed as inhibition of calcium-induced contraction at 10^-6 M; format: functional, Cavia porcellus; parameters: scale not given: the % may be the effect or the level left
Summary of the method: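 Guinea pig aortic strips depolarized with 80 mM K+, then contracted by calcium addition. The read-out is percent inhibition of the calcium-induced contraction, expressed as percent change from control, with n = 3–5.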

Aorta [19] = test: Vasorelaxant activity in potassium depolarized guinea pig aorta assessed as inhibition of calcium-induced contraction at 50 uM after 30 mins; format: functional, Cavia porcellus; parameters: scale not given: the % may be the effect or the level left; summary of the method: as §2
Left cardiac atrium [20] = test: Negative inotropic activity in potassium depolarized guinea pig left atrium assessed as reduction in developed tension at 10^-6 M after 30 mins; format: functional, Cavia porcellus; parameters: scale not given: the % may be the effect or the level left
Right cardiac atrium [21] = test: Negative chronotropic activity in potassium depolarized guinea pig right atrium assessed as reduction in atrial rate at 50 uM after 30 mins; format: functional, Cavia porcellus; parameters: scale not given: the % may be the effect or the level left
Right cardiac atrium [22] = test: Negative chronotropic activity in potassium depolarized guinea pig right atrium assessed as reduction in atrial rate after 30 mins; format: functional; conditions: Cavia porcellus, 0.5 h
Aorta [23] = test: Vasorelaxant activity in potassium depolarized guinea pig aorta assessed as inhibition of calcium-induced contraction at 10^-4 M; format: functional, Cavia porcellus; parameters: scale not given: the % may be the effect or the level left; summary of the method: as §2
[24] = Relaxant activity in potassium depolarized guinea pig ileum longitudinal smooth muscle assessed as inhibition of calcium-induced contraction at 5 uM after 30 mins; format: functional, Cavia porcellus; parameters: scale not given: the % may be the effect or the level left

O=c1onc2n1-c1ccccc1SC2(OCC1CCCCC1)c1ccccc1 (stereo unspecified)
EC50 (Left cardiac atrium [1]): 0.28 µM
Activity (Aorta [2]): 3%
Activity (Left cardiac atrium [3]): 86%
Activity (Right cardiac atrium [4]): 6%

CCOC1(c2ccccc2)SC=C(C)n2c1noc2=O (stereo unspecified)
EC50 (Left cardiac atrium [1]): 0.22 µM
IC50 (Cytochrome P450 1A2): > 20 µM
microsomal CLint at 1 µM (in vitro): 86 µL/min/mg
IC50 (Cytochrome P450 2C9): > 20 µM
IC50 (Cytochrome P450 2D6): 16.9 µM
Activity (Left cardiac atrium [5]): 86%
Stability (Liver microsome): Stable
IC50 (Cytochrome P450 3A4 [6]): 19.1 µM
Activity (Aorta [2]): 32%
Activity [7]: 89%
IC50 (Cytochrome P450 3A4 [8]): > 20 µM
IC50 (Cytochrome P450 2C19): 4.8 µM
IC50 [9]: 11.6 µM
Activity (Right cardiac atrium [10]): 11%
half-life at 1 µM [11]: 20 min

COc1ccccc1C1(O)SC=C(C)n2c1noc2=O (stereo unspecified)
EC50 (Left cardiac atrium [1]): 0.93 µM
Activity (Right cardiac atrium [12]): 11%
Activity (Aorta [2]): 25%
Activity (Left cardiac atrium [3]): 94%

COc1ccc(C2(OCC(F)(F)F)Sc3ccccc3-n3c2noc3=O)cc1 (stereo unspecified)
EC50 (Left cardiac atrium [1]): 0.095 µM
IC50 (Cytochrome P450 1A2): > 20 µM
microsomal CLint at 1 µM (in vitro): 76 µL/min/mg
IC50 (Cytochrome P450 2C9): > 20 µM
IC50 (Cytochrome P450 2D6): > 20 µM
Stability (Liver microsome): Stable
IC50 (Cytochrome P450 3A4 [6]): > 20 µM
Activity (Aorta [2]): 6%
IC50 (Cytochrome P450 3A4 [8]): > 20 µM
IC50 (Cytochrome P450 2C19): 17 µM
IC50 [9]: 10.3 µM
Activity (Left cardiac atrium [13]): 82%
Activity (Right cardiac atrium [4]): 19%
half-life at 1 µM [11]: 23 min
Activity [14]: 66%

COc1ccc(CCN(C)CCCC(C#N)(c2ccc(OC)c(OC)c2)C(C)C)cc1OC (stereo unspecified)
EC50 (Left cardiac atrium [15]): 0.61 µM
IC50 (Aorta [16]): 0.38 µM
Activity (Left cardiac atrium [17]): 84%
Activity (Aorta [18]): 95%

COc1ccc(C2(O)Sc3ccccc3-n3c2noc3=O)cc1 (stereo unspecified)
Activity (Aorta [19]): 19%
EC50 (Left cardiac atrium [1]): 0.1 µM
Activity (Left cardiac atrium [20]): 95%
Activity (Right cardiac atrium [21]): 26%

COC(=O)C1=C(C)NC(C)=C(C(=O)OC)C1c1ccccc1[N+](=O)[O-] [NIFEDIPINE]
EC50 (Left cardiac atrium [15]): 0.26 µM
Activity (Left cardiac atrium [17]): 97%
Activity (Aorta [18]): 82%

COc1cccc(C2(OC(C)C)SC=C(C)n3c2noc3=O)c1 (stereo unspecified)
EC50 (Left cardiac atrium [1]): 0.064 µM
Activity (Aorta [2]): 36%
Activity [7]: 98%
IC50 [9]: 3.53 µM
Activity (Right cardiac atrium [21]): 2%
Activity (Left cardiac atrium [3]): 84%

COc1ccc(C2(OC(C)C)SC=C(C)n3c2noc3=O)cc1 (stereo unspecified)
EC50 (Left cardiac atrium [1]): 0.43 µM
Activity (Left cardiac atrium [5]): 69%
Activity (Aorta [2]): 11%
Activity (Right cardiac atrium [21]): 14%

CC1=CSC(OCC2CCCCC2)(c2ccccc2)c2noc(=O)n21 (stereo unspecified)
EC50 (Left cardiac atrium [1]): 0.87 µM
Activity (Aorta [2]): 14%
Activity (Left cardiac atrium [13]): 56%
Activity (Right cardiac atrium [4]): 2%

CC1=CSC(OC(C)C)(c2ccccc2)c2noc(=O)n21 (stereo unspecified)
EC50 (Left cardiac atrium [1]): 1.19 µM
Activity (Aorta [2]): 39%
Activity [7]: 97%
IC50 [9]: 4.82 µM
Activity (Right cardiac atrium [10]): 25%
Activity (Left cardiac atrium [13]): 82%

O=c1onc2n1-c1ccccc1SC2(OCC(F)(F)F)c1ccccc1 (stereo unspecified)
EC50 (Left cardiac atrium [1]): 0.39 µM
Activity (Aorta [2]): 6%
IC50 [9]: 14.5 µM
Activity (Left cardiac atrium [3]): 75%
Activity (Right cardiac atrium [4]): 13%
Activity [14]: 75%

COc1ccc([C@@H]2Sc3ccccc3N(CCN(C)C)C(=O)[C@@H]2OC(C)=O)cc1 [DILTIAZEM]
EC30 (Right cardiac atrium [22]): 0.07 µM
Activity (Left cardiac atrium [5]): 78%
Activity (Aorta [2]): 88%
Activity (Left cardiac atrium [17]): 78%
IC50 [9]: 0.11 µM
Activity (Right cardiac atrium [10]): 94%
Activity (Aorta [23]): 88%
Activity [24]: 98%

CCOC1(c2ccc(OC)cc2)Sc2ccccc2-n2c1noc2=O (stereo unspecified)
EC50 (Left cardiac atrium [1]): 0.23 µM
IC50 (Cytochrome P450 1A2): > 20 µM
microsomal CLint at 1 µM (in vitro): 135 µL/min/mg
IC50 (Cytochrome P450 2C9): 11.8 µM
IC50 (Cytochrome P450 2D6): > 20 µM
Activity (Left cardiac atrium [5]): 73%
Stability (Liver microsome): Stable
IC50 (Cytochrome P450 3A4 [6]): > 20 µM
Activity (Aorta [2]): 11%
IC50 (Cytochrome P450 3A4 [8]): > 20 µM
IC50 (Cytochrome P450 2C19): 3.6 µM
Activity (Right cardiac atrium [4]): 19%
half-life at 1 µM [11]: 13 min
